Measured values: ChEMBL document CHEMBL3585269, “Simple structural modifications confer cytotoxicity to allobetulin” (Bioorg Med Chem, 2015)

system: not listed separately; experiment: Cytotoxicity against human 518A2 cells by SRB assay; format: functional, cell-based; conditions: Homo sapiens, 518A2; read-out: EC50
Method in brief: (§1)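 Photometric sulforhodamine B (SRB) read-out after 96 h of compound treatment. EC50 values are averaged from three independent experiments, each run in triplicate, and reported with a 95% confidence interval. The assay has an upper cut-off.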

Compound	EC50
CCCOC(=O)C[C@]1(C)[C@H]2CC[C@@H]3[C@H]4[C@H]5OC[C@@]4(CCC5(C)C)CC[C@@]3(C)[C@]2(C)CC[C@H]1C(C)(C)C(=O)OCCC	> 30 µM
C=CCOC(=O)C[C@]1(C)[C@H]2CC[C@@H]3[C@H]4[C@H]5OC[C@@]4(CCC5(C)C)CC[C@@]3(C)[C@]2(C)CC[C@H]1C(C)(C)C(=O)OCC=C	> 30 µM
C#CCOC(=O)C[C@]1(C)[C@H]2CC[C@@H]3[C@H]4[C@H]5OC[C@@]4(CCC5(C)C)CC[C@@]3(C)[C@]2(C)CC[C@H]1C(C)(C)C(=O)OCC#C	17.4 µM
CCCCOC(=O)C[C@]1(C)[C@H]2CC[C@@H]3[C@H]4[C@H]5OC[C@@]4(CCC5(C)C)CC[C@@]3(C)[C@]2(C)CC[C@H]1C(C)(C)C(=O)OCCCC	> 30 µM
CC1(C)CC[C@]23CC[C@]4(C)[C@H](CC[C@@H]5[C@@]6(C)CC[C@H](O)C(C)(C)[C@@H]6CC[C@]54C)[C@H]2[C@H]1OC3 [ALLOBETULIN]	> 30 µM
C=C(C)[C@@H]1CC[C@]2(CO)CC[C@]3(C)[C@H](CC[C@@H]4[C@@]5(C)CC[C@H](O)C(C)(C)[C@@H]5CC[C@]43C)[C@@H]12 [BETULIN]	28.8 µM

system: HT-29; experiment: Cytotoxicity against human HT-29 cells by SRB assay; format: functional, cell-based; conditions: Homo sapiens, HT-29; read-out: EC50; method in brief: as §1

Compound	EC50
CCCOC(=O)C[C@]1(C)[C@H]2CC[C@@H]3[C@H]4[C@H]5OC[C@@]4(CCC5(C)C)CC[C@@]3(C)[C@]2(C)CC[C@H]1C(C)(C)C(=O)OCCC	27 µM
C=CCOC(=O)C[C@]1(C)[C@H]2CC[C@@H]3[C@H]4[C@H]5OC[C@@]4(CCC5(C)C)CC[C@@]3(C)[C@]2(C)CC[C@H]1C(C)(C)C(=O)OCC=C	29.2 µM
C#CCOC(=O)C[C@]1(C)[C@H]2CC[C@@H]3[C@H]4[C@H]5OC[C@@]4(CCC5(C)C)CC[C@@]3(C)[C@]2(C)CC[C@H]1C(C)(C)C(=O)OCC#C	15.7 µM
CCCCOC(=O)C[C@]1(C)[C@H]2CC[C@@H]3[C@H]4[C@H]5OC[C@@]4(CCC5(C)C)CC[C@@]3(C)[C@]2(C)CC[C@H]1C(C)(C)C(=O)OCCCC	> 30 µM
CC1(C)CC[C@]23CC[C@]4(C)[C@H](CC[C@@H]5[C@@]6(C)CC[C@H](O)C(C)(C)[C@@H]6CC[C@]54C)[C@H]2[C@H]1OC3 [ALLOBETULIN]	> 30 µM
C=C(C)[C@@H]1CC[C@]2(CO)CC[C@]3(C)[C@H](CC[C@@H]4[C@@]5(C)CC[C@H](O)C(C)(C)[C@@H]5CC[C@]43C)[C@@H]12 [BETULIN]	> 30 µM

system: MCF7; experiment: Cytotoxicity against human MCF7 cells by SRB assay; format: functional, cell-based; conditions: Homo sapiens, MCF7; read-out: EC50; method in brief: as §1

Compound	EC50
CCCOC(=O)C[C@]1(C)[C@H]2CC[C@@H]3[C@H]4[C@H]5OC[C@@]4(CCC5(C)C)CC[C@@]3(C)[C@]2(C)CC[C@H]1C(C)(C)C(=O)OCCC	> 30 µM
C=CCOC(=O)C[C@]1(C)[C@H]2CC[C@@H]3[C@H]4[C@H]5OC[C@@]4(CCC5(C)C)CC[C@@]3(C)[C@]2(C)CC[C@H]1C(C)(C)C(=O)OCC=C	> 30 µM
C#CCOC(=O)C[C@]1(C)[C@H]2CC[C@@H]3[C@H]4[C@H]5OC[C@@]4(CCC5(C)C)CC[C@@]3(C)[C@]2(C)CC[C@H]1C(C)(C)C(=O)OCC#C	27.2 µM
CCCCOC(=O)C[C@]1(C)[C@H]2CC[C@@H]3[C@H]4[C@H]5OC[C@@]4(CCC5(C)C)CC[C@@]3(C)[C@]2(C)CC[C@H]1C(C)(C)C(=O)OCCCC	> 30 µM
CC1(C)CC[C@]23CC[C@]4(C)[C@H](CC[C@@H]5[C@@]6(C)CC[C@H](O)C(C)(C)[C@@H]6CC[C@]54C)[C@H]2[C@H]1OC3 [ALLOBETULIN]	> 30 µM
C=C(C)[C@@H]1CC[C@]2(CO)CC[C@]3(C)[C@H](CC[C@@H]4[C@@]5(C)CC[C@H](O)C(C)(C)[C@@H]5CC[C@]43C)[C@@H]12 [BETULIN]	24.4 µM

system: A549; experiment: Cytotoxicity against human A549 cells by SRB assay; format: functional, cell-based; conditions: Homo sapiens, A549; read-out: EC50; method in brief: as §1

Compound	EC50
CCCOC(=O)C[C@]1(C)[C@H]2CC[C@@H]3[C@H]4[C@H]5OC[C@@]4(CCC5(C)C)CC[C@@]3(C)[C@]2(C)CC[C@H]1C(C)(C)C(=O)OCCC	> 30 µM
C=CCOC(=O)C[C@]1(C)[C@H]2CC[C@@H]3[C@H]4[C@H]5OC[C@@]4(CCC5(C)C)CC[C@@]3(C)[C@]2(C)CC[C@H]1C(C)(C)C(=O)OCC=C	> 30 µM
C#CCOC(=O)C[C@]1(C)[C@H]2CC[C@@H]3[C@H]4[C@H]5OC[C@@]4(CCC5(C)C)CC[C@@]3(C)[C@]2(C)CC[C@H]1C(C)(C)C(=O)OCC#C	21.1 µM
CCCCOC(=O)C[C@]1(C)[C@H]2CC[C@@H]3[C@H]4[C@H]5OC[C@@]4(CCC5(C)C)CC[C@@]3(C)[C@]2(C)CC[C@H]1C(C)(C)C(=O)OCCCC	> 30 µM
CC1(C)CC[C@]23CC[C@]4(C)[C@H](CC[C@@H]5[C@@]6(C)CC[C@H](O)C(C)(C)[C@@H]6CC[C@]54C)[C@H]2[C@H]1OC3 [ALLOBETULIN]	> 30 µM
C=C(C)[C@@H]1CC[C@]2(CO)CC[C@]3(C)[C@H](CC[C@@H]4[C@@]5(C)CC[C@H](O)C(C)(C)[C@@H]5CC[C@]43C)[C@@H]12 [BETULIN]	20.6 µM

system: 8505C; experiment: Cytotoxicity against human 8505C cells by SRB assay; format: functional, cell-based; conditions: Homo sapiens, 8505C; read-out: EC50; method in brief: as §1

Compound	EC50
CCCOC(=O)C[C@]1(C)[C@H]2CC[C@@H]3[C@H]4[C@H]5OC[C@@]4(CCC5(C)C)CC[C@@]3(C)[C@]2(C)CC[C@H]1C(C)(C)C(=O)OCCC	> 30 µM
C=CCOC(=O)C[C@]1(C)[C@H]2CC[C@@H]3[C@H]4[C@H]5OC[C@@]4(CCC5(C)C)CC[C@@]3(C)[C@]2(C)CC[C@H]1C(C)(C)C(=O)OCC=C	> 30 µM
C#CCOC(=O)C[C@]1(C)[C@H]2CC[C@@H]3[C@H]4[C@H]5OC[C@@]4(CCC5(C)C)CC[C@@]3(C)[C@]2(C)CC[C@H]1C(C)(C)C(=O)OCC#C	18.7 µM
CCCCOC(=O)C[C@]1(C)[C@H]2CC[C@@H]3[C@H]4[C@H]5OC[C@@]4(CCC5(C)C)CC[C@@]3(C)[C@]2(C)CC[C@H]1C(C)(C)C(=O)OCCCC	> 30 µM
CC1(C)CC[C@]23CC[C@]4(C)[C@H](CC[C@@H]5[C@@]6(C)CC[C@H](O)C(C)(C)[C@@H]6CC[C@]54C)[C@H]2[C@H]1OC3 [ALLOBETULIN]	> 30 µM
C=C(C)[C@@H]1CC[C@]2(CO)CC[C@]3(C)[C@H](CC[C@@H]4[C@@]5(C)CC[C@H](O)C(C)(C)[C@@H]5CC[C@]43C)[C@@H]12 [BETULIN]	> 30 µM

system: A2780; experiment: Cytotoxicity against human A2780 cells by SRB assay; format: functional, cell-based; conditions: Homo sapiens, A2780; read-out: EC50; method in brief: as §1

Compound	EC50
CCCOC(=O)C[C@]1(C)[C@H]2CC[C@@H]3[C@H]4[C@H]5OC[C@@]4(CCC5(C)C)CC[C@@]3(C)[C@]2(C)CC[C@H]1C(C)(C)C(=O)OCCC	22.4 µM
C=CCOC(=O)C[C@]1(C)[C@H]2CC[C@@H]3[C@H]4[C@H]5OC[C@@]4(CCC5(C)C)CC[C@@]3(C)[C@]2(C)CC[C@H]1C(C)(C)C(=O)OCC=C	22.7 µM
C#CCOC(=O)C[C@]1(C)[C@H]2CC[C@@H]3[C@H]4[C@H]5OC[C@@]4(CCC5(C)C)CC[C@@]3(C)[C@]2(C)CC[C@H]1C(C)(C)C(=O)OCC#C	12.5 µM
CCCCOC(=O)C[C@]1(C)[C@H]2CC[C@@H]3[C@H]4[C@H]5OC[C@@]4(CCC5(C)C)CC[C@@]3(C)[C@]2(C)CC[C@H]1C(C)(C)C(=O)OCCCC	> 30 µM
CC1(C)CC[C@]23CC[C@]4(C)[C@H](CC[C@@H]5[C@@]6(C)CC[C@H](O)C(C)(C)[C@@H]6CC[C@]54C)[C@H]2[C@H]1OC3 [ALLOBETULIN]	> 30 µM
C=C(C)[C@@H]1CC[C@]2(CO)CC[C@]3(C)[C@H](CC[C@@H]4[C@@]5(C)CC[C@H](O)C(C)(C)[C@@H]5CC[C@]43C)[C@@H]12 [BETULIN]	29.3 µM
